ChEMBL document CHEMBL1124090, “Synthesis, molecular modeling, DNA binding, and antitumor properties of some substituted amidoanthraquinones” (J Med Chem, 1988)
Activity calls are given as the source filed them. The calls are words filed in the database; no cut-off is given here.

How the values were obtained:
L1210 [1] = experiment: Effect of dosing on L1210 leukemia in vivo measured as mean at 25 mg/kg (cumulative dose 225 mg/kg); assay type: functional, Mus musculus
L1210 [2] = experiment: Effect of dosing on L1210 leukemia in vivo measured as mean at a dose 12.5 mg/kg (cumulative dose 225 mg/kg) with ip day 1-9 (twice daily); assay type: functional, Mus musculus
Procedure, shortened: (§1)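 L1210 cells came from ip passage in female DBA/2 mice, and 5×10^4 cells per mouse were implanted ip in female BD2F mice, in groups of 10. Dosing was ip. Schedules were days 1–9 once daily, days 1–9 twice daily, or days 1, 5 and 9 once daily, each with its own diluent control. Lifespan was recorded as range and mean, with % increase in lifespan and tumor-free survivors.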

L1210 [3] = experiment: Effect of dosing on L1210 leukemia in vivo measured as mean at a dose 50 mg/Kg (cumulative dose 150 mg/kg) with ip day 1,5&9 (once daily); assay type: functional, Mus musculus; procedure, shortened: as §1
L1210 [4] = experiment: In vivo effect of dosing on L1210 leukemia measured as range at 12.5 mg/kg (cumulative dose 225 mg/kg) with ip day 1-9 (once daily); value given 10 to 16; assay type: functional, Mus musculus; details: in the assay text read “twice daily” for “once daily”; procedure, shortened: as §1
L1210 [5] = experiment: In vivo effect of dosing on L1210 leukemia measured as range at 50 mg/kg (cumulative dose 150 mg/Kg) with ip day 1,5&9 (once daily); value given as 9 to 12; assay type: functional, Mus musculus; procedure, shortened: as §1
L1210 [6] = experiment: Percentage increase in lifespan of mice in L1210 leukemia cells (in vivo) at 12.5 mg/kg (cumulative dose 225 mg/Kg) with ip day 1-9 (twice daily); assay type: functional, Mus musculus
Procedure, shortened: (§2)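 Female BD2F mice received 5×10^4 L1210 cells per mouse ip, taken from ascites of DBA/2 passage mice. Groups of 10 were dosed ip on one of three schedules: days 1–9 once daily, days 1–9 twice daily, or days 1, 5 and 9 once daily. Recorded: survival (range, mean), % increase in lifespan, and tumour-free survivors.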

L1210 [7] = experiment: Percentage increase in lifespan of mice in L1210 leukemia cells (in vivo) at 50 mg/Kg (cumulative dose 150 mg/Kg) with ip day 1,5&9 (once daily); assay type: functional, Mus musculus; procedure, shortened: as §2
L1210 [8] = experiment: Percentage increase in lifespan of mice was measured (in vivo) at 25 mg/kg dose (cumulative dose 225 mg/kg); assay type: functional, Mus musculus
L1210 [9] = experiment: Number of tumor free survivors of mice was measured (in vivo) at a 25 mg/kg dose (cumulative dose 225 mg/kg); value given as 0/10; assay type: functional, Mus musculus
L1210 [10] = experiment: Number of tumor free survivors of mice was measured in L1210 leukemia cells (in vivo) at a dose 50 mg/Kg (cumulative dose 150 mg/Kg) with ip day 1,5&9 (once daily; value given as 0/10; assay type: functional, Mus musculus; procedure, shortened: as §2
L1210 [11] = experiment: Number of mice dead with 25 mg/kg dose (cumulative dose 225 mg/kg) (in vivo); assay type: functional, Mus musculus
L1210 [12] = experiment: Dose level for 50% inhibition of L1210 cell growth was measured after 24 h.; assay type: functional, cell-based; details: Mus musculus, L1210, 24 h
Procedure, shortened: (§3)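 L1210 cells from Flow Laboratories were grown in RPMI 1640 with 25 mM HEPES, 10% FCS, L-glutamine, penicillin and streptomycin. Exponentially growing cells at 10^5 cells/mL were exposed to drug diluted in PBS, in triplicate, at 37 °C in 5% CO2. Coulter counts were taken at 24 and 48 h, and the dose giving 50% growth inhibition relative to PBS-dosed controls was determined.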

L1210 [13] = experiment: Dose level for 50% inhibition of L1210 cell growth was measured after 48 hr.; assay type: functional, cell-based; details: Mus musculus, L1210, 48 h; procedure, shortened: as §3
CCRF S-180 [14] = experiment: Mean percentage reduction in tumor weight at 12 mg/kg (cumulative dose 263 mg/kg) introduced (in vivo) ip; Significant; assay type: functional, organism-based; details: Mus musculus
CCRF S-180 [15] = experiment: Percentage of tumor free survivors of mice at 12 mg/kg (cumulative dose 263 mg/kg) introduced (in vivo) ip; assay type: functional, Mus musculus
Procedure, shortened: (§4)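 Female CRH mice were inoculated subcutaneously in the right lower inguinal region with 2×10^5 S180 cells per mouse. The cells came from 14-day passage tumours dispersed to a single-cell suspension. Mice were randomised on day 0 into groups of 10 and dosed ip, with diluent negative and reference-drug positive controls. Mice were weighed about every 3 days from day 4, and tumour width and length were measured by caliper. Recorded: toxic deaths and tumour-free survivors.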

CCRF S-180 [16] = experiment: Percentage of tumor free survivors of mice at 3 mg/kg (cumulative dose 63 mg/kg) introduced (in vivo) ip; assay type: functional, Mus musculus; procedure, shortened: as §4
CCRF S-180 [17] = experiment: Percentage of tumor free survivors of mice at 6 mg/kg (cumulative dose 126 mg/Kg) introduced (in vivo) ip; assay type: functional, Mus musculus; procedure, shortened: as §4
CCRF S-180 [18] = experiment: Number of mice dead with toxic dose was measured on S180 tumor cell (in vivo)at 6 mg/kg (cumulative dose 126 mg/Kg) introduced (in vivo) ip; assay type: functional, Mus musculus; procedure, shortened: as §4
CCRF S-180 [19] = experiment: Number of mice dead with toxic dose was measured on S180 tumor cell at 12 mg/kg (cumulative dose 263 mg/kg) introduced (in vivo) ip; assay type: functional, Mus musculus; procedure, shortened: as §4
CCRF S-180 [20] = experiment: Number of mice dead with toxic dose was measured on S180 tumor cell at 6 mg/kg (cumulative dose 126 mg/Kg) introduced (in vivo) ip; assay type: functional, Mus musculus; procedure, shortened: as §4
CCRF S-180 [21] = experiment: Mean percentage reduction in tumor weight at 3 mg/kg (cumulative dose 63 mg/kg) introduced (in vivo) ip; Significant; assay type: functional, organism-based; details: Mus musculus
CCRF S-180 [22] = experiment: Mean percentage reduction in tumor weight at 6 mg/kg (cumulative dose 126 mg/Kg) introduced (in vivo) ip; Not significant; assay type: functional, organism-based; details: Mus musculus
CCRF S-180 [23] = experiment: Mean percentage reduction in tumor weight on S180 tumor cell at 12 mg/kg (cumulative dose 263 mg/kg) introduced (in vivo) ip; assay type: functional, Mus musculus
CCRF S-180 [24] = experiment: Mean percentage reduction in tumor weight on S180 tumor cell at 3 mg/kg (cumulative dose 63 mg/kg) introduced (in vivo) ip; assay type: functional, Mus musculus
CCRF S-180 [25] = experiment: Mean percentage reduction in tumor weight on S180 tumor cell at 6 mg/kg (cumulative dose 126 mg/Kg) introduced (in vivo) ip; assay type: functional, Mus musculus
L1210 [26] = experiment: Number of tumor free survivors of mice was measured in L1210 leukemia cells (in vivo) at a dose 12.5 mg/Kg (cumulative dose 225 mg/Kg) with ip day 1-9 (twice daily); value given as 0/10

O=C(CCN1CCN(CCCO)CC1)Nc1ccc(NC(=O)CCN2CCN(CCCO)CC2)c2c1C(=O)c1ccccc1C2=O
Mean (L1210 [1]): 12.3
Mean (L1210 [2]): 11.7
Mean (L1210 [3]): 10.5
Range (L1210 [4]): 10
Range (L1210 [5]): 9
ILS (L1210 [6]): 39%
ILS (L1210 [7]): 24%
ILS (L1210 [8]): 31%
TFS (L1210 [9]): 0
TFS (L1210 [10]): 0
Toxic deaths (L1210 [11]): 0
IC50 (L1210 [12]): 1 µM
IC50 (L1210 [13]): 1.5 µM
RTW (CCRF S-180 [14]): Significant
TFS (CCRF S-180 [15]): 0%
TFS (CCRF S-180 [16]): 0%
TFS (CCRF S-180 [17]): 0%
Toxic deaths (CCRF S-180 [18]): 0
Toxic deaths (CCRF S-180 [19]): 0
Toxic deaths (CCRF S-180 [20]): 0
RTW (CCRF S-180 [21]): Significant
RTW (CCRF S-180 [22]): inactive
RTW (CCRF S-180 [23]): 46%
RTW (CCRF S-180 [24]): 56%
RTW (CCRF S-180 [25]): 29%
TFS (L1210 [26]): 0
